Results published in ChEMBL document CHEMBL1126589, “Substituted 3-(phenylmethyl)-1H-indole-5-carboxamides and 1-(phenylmethyl)indole-6-carboxamides as potent, selective, orally active antagonists of the peptidoleukotrienes” (J Med Chem, 1993).

Experiments:
[1] = target: T1, Cysteinyl leukotriene receptor 1 (Cavia porcellus, UniProt Q2NNR5); assay: Binding affinity against leukotriene receptor (LTD4) from guinea pig lung parenchymal membranes using [3H]LTD4 as radio ligand; format: tissue-based, Lung parenchyma
T1 sequence (Q2NNR5 whole entry): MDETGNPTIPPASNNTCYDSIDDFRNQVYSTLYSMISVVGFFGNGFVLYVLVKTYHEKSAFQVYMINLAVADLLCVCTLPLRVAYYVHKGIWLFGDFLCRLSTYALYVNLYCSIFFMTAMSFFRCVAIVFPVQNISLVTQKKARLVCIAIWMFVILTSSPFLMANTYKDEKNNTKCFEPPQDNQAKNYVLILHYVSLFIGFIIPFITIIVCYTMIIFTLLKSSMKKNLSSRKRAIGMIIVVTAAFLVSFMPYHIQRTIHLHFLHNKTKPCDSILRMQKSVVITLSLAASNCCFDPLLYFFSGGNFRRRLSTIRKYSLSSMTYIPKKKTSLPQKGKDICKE
Method in brief: (§1)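 Displacement of [3H]LTD4 from guinea pig lung parenchymal membranes; Ki is the mean of two experiments run in duplicate with separate batches, reported as pKi (-log Ki).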

[2] = tested on: Cavia porcellus; assay: Effective dose against LTD4-induced bronchoconstriction in guinea pig after intravenous administration; format: functional
Method in brief: (§2)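 Conscious guinea pigs challenged with LTD4 ("dyspnea" model) after oral or intravenous dosing; percent protection from LTD4-induced dyspnea plotted against dose to derive ED50; po/iv ratio taken from the oral and intravenous ED50 values.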

[3] = ED50 ratio of LTD4 peroral administration / LTD4 intravenous administration; format: functional; method in brief: as §2
[4] = target: T2, Cysteinyl leukotriene receptor 1 (Cavia porcellus) (UniProt Q2NNR5); assay: Binding affinity against leukotriene receptor (LTE4) from guinea pig tracheal spirals; format: tissue-based
T2 sequence (whole entry): T1 sequence (Q2NNR5 whole entry)
Method in brief: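 Functional antagonism in isolated guinea pig tracheal spirals contracted with LTE4 as agonist; KB derived from concentration-response curves, n = number of curves.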

[5] = target: T1, Cysteinyl leukotriene receptor 1; assay: Binding affinity to the leukotriene receptor (LTD4) from guinea pig lung parenchymal membranes assayed using [3H]LTD4 as radioligand; format: tissue-based, Lung parenchyma; method in brief: as §1
[6] = tested on: Cavia porcellus; assay: Effective dose against LTD4-induced bronchoconstriction in guinea pig after peroral administration; format: functional; settings: po; method in brief: as §2
[7] = Maximum concentration in whole blood recorded in the period 0-24 hr postdose of 1 mg/kg in rat; format: ADME, organism-based; parameters: dose 1 mg/kg
[8] = tested on: Rattus norvegicus; assay: Integrated area under the blood concentration vs time curve for the period 0-24 hr postdose of 1 mg/kg in rat; format: ADME, organism-based; parameters: time < 24 hr, dose 1 mg/kg; settings: in vivo
[9] = tested on: Rattus norvegicus; assay: Integrated area under the blood concentration vs time curve for the period 0-24 hr postdose of 1 mg/kg (normalized to a 1 mg/kg dose) in rat; format: ADME, organism-based; parameters: dose 1 mg/kg, time < 24 hr; settings: in vivo
Method in brief: (§3)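 Sprague-Dawley rats, fasted overnight, cannulated in carotid artery and/or jugular vein at least 20 h before dosing. Oral doses 1 or 2.5 mg/kg, iv 2.5 mg/kg via jugular cannula, in polyethylene glycol/phosphate buffered saline. Unchanged compound in whole blood measured by HPLC over 0–24 h; AUC by trapezoidal rule; values also normalized to 1.0 mg/kg.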

[10] = tested on: Rattus norvegicus; assay: Maximum concentration in whole blood recorded in the period 0-24 hr postdose of 1 mg/kg in rat (normalized to a 1 mg/kg dose); format: ADME, organism-based; parameters: dose 1 mg/kg; settings: in vivo; method in brief: as §3
[11] = Maximum concentration in whole blood recorded in the period 0-24 hr postdose of 5.0 mg/kg GP (normalized to a 1 mg/kg dose); format: ADME, organism-based; parameters: dose 5 mg/kg; settings: guinea pig, in vivo
Method in brief: (§4)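 Guinea pigs, fasted overnight and cannulated at least 20 h beforehand, given 5 mg/kg orally and intravenously (jugular cannula) in polyethylene glycol/phosphate buffered saline.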

[12] = Maximum concentration in whole blood recorded in the period 0-24 hr postdose of 2.5 mg/kg in rat (normalized to a 1 mg/kg dose); format: ADME, organism-based; parameters: dose 2.5 mg/kg; settings: in vivo; method in brief: as §3
[13] = Bioavailability was determined in GP; format: ADME, organism-based, Cavia porcellus; settings: guinea pig, in vivo; method in brief: as §4
[14] = Bioavailability in rat; format: ADME, organism-based; settings: in vivo; method in brief: as §3
[15] = Integrated area under the blood concentration vs time curve for the period 0-24 hr postdose of 5.0 mg/kg (normalized to a 1 mg/kg dose) GP; format: ADME, organism-based; parameters: dose 5 mg/kg, time < 24 hr; settings: guinea pig, in vivo; method in brief: as §4
[16] = tested on: Rattus norvegicus; assay: Integrated area under the blood concentration vs time curve for the period 0-24 hr postdose of 2.5 mg/kg (normalized to a 1 mg/kg dose) in rat; format: ADME, organism-based; parameters: dose 2.5 mg/kg, time < 24 hr; settings: in vivo; method in brief: as §3

Row | SMILES | Ki [1] [nM] | ED50 [2] [µmol/kg] | pKB [4] | Ki [5] [nM] | ED50 [6] [µmol/kg] | further results
1 | CCC(CC)CNC(=O)c1ccc2c(CC3CCCCC3)cn(Cc3ccc(C(=O)NS(=O)(=O)c4ccccc4C)cc3OC)c2c1 | 2.51 |  |  |  |  | 
2 | COc1cc(C(=O)NS(=O)(=O)c2ccccc2C)ccc1Cc1cn(C)c2ccc(C(=O)NCC3CCCC3)cc12 |  | 0.69 | 8.4 | 3.16 |  | Ratio [3]: 28
3 | CCCn1cc(Cc2ccc(C(=O)O)cc2OC)c2cc(C(=O)NCC(C)C)ccc21 | 2510 |  |  |  |  | 
4 | CCC(CC)CNC(=O)c1ccc2c(C)cn(Cc3ccc(C(=O)NS(=O)(=O)c4ccccc4C)cc3OC)c2c1 |  |  | 8.4 | 2.51 |  | 
5 | CCCCN(CCCC)C(=O)c1ccc2c(c1)c(Cc1ccc(C(=O)NS(=O)(=O)c3ccccc3C)cc1OC)cn2C |  |  |  | 79.4 |  | 
6 | CCC(CC)CNC(=O)c1ccc2c(c1)c(Cc1ccc(C(=O)NS(=O)(=O)c3ccccc3Cl)cc1OC)cn2C | 6.31 |  |  |  |  | 
7 | COc1cc(C(=O)NS(=O)(=O)c2ccccc2C)ccc1Cc1cn(C)c2ccc(NC(=O)CC3CCCC3)cc12 |  | 0.02 | 9.7 |  | 0.41 | Ratio [3]: 22
8 | CCC(CC)CNC(=O)c1ccc2c(c1)c(Cc1ccc(C(=O)NS(=O)(=O)c3ccccc3C)cc1OC)cn2C | 2 | 1.09 | 8 |  | 14.7 | Cmax [7]: 0.41 µg/mL; Ratio [3]: 14; AUC [8]: 5.74 µg·h/mL
9 | CCCc1cn(Cc2ccc(C(=O)NS(=O)(=O)c3ccccc3C)cc2OC)c2cc(C(=O)NCC(CC)CC)ccc12 | 1.26 |  | 8.8 |  |  | 
10 | CCC(CC)CNC(=O)c1ccc2c(c1)c(Cc1ccc(C(=O)NS(=O)(=O)c3ccccc3C)cc1OC)cn2Cc1ccccc1 |  |  | 8.3 | 1.26 |  | 
11 | COc1cc(C(=O)NS(=O)(=O)c2ccccc2C)ccc1Cc1cn(C)c2ccc(C(=O)NCC(C)(C)C)cc12 |  |  | 7.5 | 15.8 |  | 
12 | CCCn1cc(Cc2ccc(C(=O)NS(=O)(=O)c3ccccc3)cc2OC)c2cc(C(=O)NCC(C)C)ccc21 | 7.94 |  | 7.6 |  |  | 
13 | CCCCCCC(C)CNC(=O)c1ccc2c(c1)c(Cc1ccc(C(=O)NS(=O)(=O)c3ccccc3C)cc1OC)cn2C (stereo not drawn) |  |  | 7.5 | 7.94 |  | 
14 | CCCCC(CC)NC(=O)c1ccc2c(c1)c(Cc1ccc(C(=O)NS(=O)(=O)c3ccccc3C)cc1OC)cn2C (stereo not drawn) |  |  |  | 126 |  | 
15 | COc1cc(C(=O)NS(=O)(=O)c2ccccc2C)ccc1Cn1cc(C)c2ccc(NC(=O)CC3CCCC3)cc21 |  |  | 9.3 |  | 0.3 | 
16 | C=CCn1cc(Cc2ccc(C(=O)NS(=O)(=O)c3ccccc3C)cc2OC)c2cc(C(=O)NCC3CCCC3)ccc21 |  | 0.03 | 8.3 | 0.398 | 9.9 | 
17 | COc1cc(C(=O)NS(=O)(=O)c2ccccc2C)ccc1Cc1cn(C)c2ccc(C(=O)N(C)CC(C)C)cc12 |  |  |  | 63.1 |  | 
18 | CCCn1cc(Cc2ccc(C(=O)NS(=O)(=O)c3ccccc3)cc2OC)c2cc(C(=O)NCC(CC)CC)ccc21 | 3.98 |  | 7.7 |  |  | 
19 | CCC(CC)CNC(=O)c1ccc2c(c1)c(Cc1ccc(C(=O)NS(=O)(=O)c3ccccc3C)cc1OC)cn2C(C)C |  | 0.02 | 8.8 | 0.501 | 4.7 | Ratio [3]: 300
20 | CCCCCC(C)CNC(=O)c1ccc2c(c1)c(Cc1ccc(C(=O)NS(=O)(=O)c3ccccc3C)cc1OC)cn2C (stereo not drawn) |  |  |  | 10 |  | 
21 | COc1cc(C(=O)NS(=O)(=O)c2ccccc2C)ccc1Cc1cn(C)c2ccc(C(=O)NCCC(C)C)cc12 |  |  |  | 15.8 |  | 

Row | SMILES | Ki [1] [nM] | ED50 [2] [µmol/kg] | pKB [4] | Ki [5] [nM] | ED50 [6] [µmol/kg] | further results
22 | CCC(CC)CNC(=O)c1ccc2c(CC3CCCC3)cn(Cc3ccc(C(=O)NS(=O)(=O)c4ccccc4C)cc3OC)c2c1 | 1 |  |  |  |  | 
23 | COc1cc(C(=O)NS(=O)(=O)c2ccccc2C)ccc1Cc1cn(C)c2ccc(C(=O)NCCc3ccccc3)cc12 |  |  |  | 79.4 |  | 
24 | C/C=C\c1cn(Cc2ccc(C(=O)NS(=O)(=O)c3ccccc3C)cc2OC)c2cc(C(=O)NCC(CC)CC)ccc12 | 50.1 |  |  |  |  | 
25 | CCCn1cc(Cc2ccc(C(=O)NS(=O)(=O)c3ccccc3C)cc2OC)c2cc(C(=O)NCC3CCCC3)ccc21 |  | 0.03 | 8.7 | 0.316 | 4.8 | Ratio [3]: 179; AUC [9]: 1.61 µg·h/mL; Cmax [10]: 0.106 µg/mL
26 | CCC(CC)CNC(=O)c1ccc2c(c1)c(Cc1ccc(C(=O)NS(=O)(=O)c3ccccc3Br)cc1OC)cn2C | 3.98 | 0.84 | 9.1 |  | 21.4 | Ratio [3]: 25
27 | CCCn1cc(Cc2ccc(C(=O)NS(=O)(=O)c3ccccc3C)cc2OC)c2cc(C(=O)NCC(C)C)ccc21 |  | 0.07 | 9.1 | 2 | 31 | Ratio [3]: 456
28 | CCCCC(CC)CNC(=O)c1ccc2c(c1)c(Cc1ccc(C(=O)NS(=O)(=O)c3ccccc3C)cc1OC)cn2C (stereo not drawn) |  | 0.28 | 8.1 | 6.31 | 8.06 | Ratio [3]: 29
29 | CCc1cn(Cc2ccc(C(=O)NS(=O)(=O)c3ccccc3C)cc2OC)c2cc(C(=O)NCC(CC)CC)ccc12 |  |  | 8.2 | 3.16 |  | 
30 | CCCn1cc(Cc2ccc(C(=O)NS(=O)(=O)c3ccccc3C)cc2OC)c2cc(C(=O)NCC(CC)CC)ccc21 |  | 0.04 | 8.9 | 0.794 | 5.6 | Ratio [3]: 137
31 | CCCC1CCN(C(=O)c2ccc3c(c2)c(Cc2ccc(C(=O)NS(=O)(=O)c4ccccc4C)cc2OC)cn3C)CC1 |  |  |  | 100 |  | 
32 | COc1cc(C(=O)NS(=O)(=O)c2ccccc2C)ccc1Cc1cn(C)c2ccc(C(=O)NC3CCCCC3)cc12 |  |  |  | 100 |  | 
33 | CCCC(C)CNC(=O)c1ccc2c(c1)c(Cc1ccc(C(=O)NS(=O)(=O)c3ccccc3C)cc1OC)cn2C (stereo not drawn) |  |  | 8.5 | 6.31 |  | 
34 | CCC(C)CNC(=O)c1ccc2c(c1)c(Cc1ccc(C(=O)NS(=O)(=O)c3ccccc3C)cc1OC)cn2C (stereo not drawn) |  | 1.39 | 8.7 | 5.01 | 20 | Ratio [3]: 14
35 | COc1cc(C(=O)NS(=O)(=O)c2ccccc2C)ccc1Cc1cn(C)c2ccc(C(=O)NCC(C)C)cc12 | 6.31 |  | 8.6 |  | > 30 | 
36 | CCC(CC)CNC(=O)c1ccc2c(c1)c(Cc1ccc(C(=O)NS(=O)(=O)c3ccccc3C)cc1OC)cn2CC |  | 0.07 | 9.5 | 1 | 5.3 | Cmax [11]: 0.092 µg/mL; Cmax [12]: 0.54 µg/mL; Ratio [3]: 81; bioavailability [13]: 5.1%; bioavailability [14]: 28.1%; AUC [15]: 0.207 µg·h/mL; AUC [16]: 4070 ng/h/mL
37 | CCC(CC)CNC(=O)c1ccc2c(CC(C)C)cn(Cc3ccc(C(=O)NS(=O)(=O)c4ccccc4C)cc3OC)c2c1 | 6.31 |  | 8.2 |  |  | 
38 | CCC(CC)CNC(=O)c1ccc2ccn(Cc3ccc(C(=O)NS(=O)(=O)c4ccccc4C)cc3OC)c2c1 |  |  |  | 12.6 |  | 
39 | COc1cc(C(=O)NS(=O)(=O)c2ccccc2C)ccc1Cn1cc(C)c2ccc(C(=O)NCC3CCCC3)cc21 |  | 1.62 | 8.9 | 10 | ~30 | Ratio [3]: ~20
40 | CCC(CC)CNC(=O)c1ccc2c(c1)c(Cc1ccc(C(=O)NS(=O)(=O)c3ccccc3C)cc1OC)cn2C1CCCC1 |  |  |  | 2.51 |  | 
41 | CCC(CC)CNC(=O)c1ccc2c(CCc3ccccc3)cn(Cc3ccc(C(=O)NS(=O)(=O)c4ccccc4C)cc3OC)c2c1 | 25.1 |  |  |  |  | 
